Assay results published in ChEMBL document CHEMBL5236592, “Induction of Ferroptosis in Glioblastoma and Ovarian Cancers by a New Pyrrole Tubulin Assembly Inhibitor” (J Med Chem, 2022).
The source made the active and inactive calls.

Experiments:
Assay type in all cases: functional, organism-based
Conditions in all cases: time 40.0 day
U-87MG ATCC [1] = experiment: Induction of ferroptosis-mediated antitumor activity against human U-87 MG cells xenografted in BALB/C nu/nu mouse assessed as increase in malondialdehyde level in tumor at 25 mg/kg, ip administered every 2 days for 40 days by biochemical analysis
How it was run: (§1)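 U-87 MG or SKOV-3 sc xenografts (1 × 10^8 cells/mL) in female BALB/c nu/nu mice, 4 per group. Given 25 mg/kg ip in 100 μL every 2 days, or saline. Tumors harvested on day 40 and assayed for LPO, MDA, lactic acid, total glutathione (GSH + GSSG), ATP and Fe2+.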

U-87MG ATCC [2] = experiment: Induction of ferroptosis-mediated antitumor activity against human U-87 MG cells xenografted in BALB/C nu/nu mouse assessed as increase in lactic acid level in tumor at 25 mg/kg, ip administered every 2 days for 40 days by biochemical analysis; how it was run: as §1
SK-OV-3 [3] = experiment: Induction of ferroptosis-mediated antitumor activity against human SK-OV-3 cells xenografted in BALB/C nu/nu mouse assessed as increase in […] level in tumor at 25 mg/kg, ip administered every 2 days for 40 days by biochemical analysis; how it was run: as §1
SK-OV-3 [4] = experiment: Induction of ferroptosis-mediated antitumor activity against human SK-OV-3 cells xenografted in BALB/C nu/nu mouse assessed as reduction in total glutathione level in tumor at 25 mg/kg, ip administered every 2 days for 40 days by biochemical analysis; how it was run: as §1
SK-OV-3 [5] = experiment: Induction of ferroptosis-mediated antitumor activity against human SK-OV-3 cells xenografted in BALB/C nu/nu mouse assessed as reduction in ATP level in tumor at 25 mg/kg, ip administered every 2 days for 40 days by biochemical analysis; how it was run: as §1
U-87MG ATCC [6] = experiment: Induction of ferroptosis-mediated antitumor activity against human U-87 MG cells xenografted in BALB/C nu/nu mouse assessed as reduction in ATP level in tumor at 25 mg/kg, ip administered every 2 days for 40 days by biochemical analysis; how it was run: as §1
Mus musculus [7] = experiment: Upregulation of Ptgs2 mRNA expression in tumor of BALB/C nu/nu mouse xenografted with human U-87 MG cells at 25 mg/kg, ip administered every 2 days for 40 days by qPCR analysis
How it was run: (§2)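 Female BALB/c nu/nu mice, 10 weeks old, 4 per group. Inoculated s.c. with 1 × 10^8 cells/mL of log-phase U-87 MG or SKOV-3 cells. Dosed i.p. with 100 μL at 25 mg/kg every 2 days; controls got 100 μL saline. Tumors harvested on day 40. RNA extracted from about 20 mg of tissue. qPCR panel of 69 genes, 40 cycles (94 °C 20 s, 60 °C 34 s). Analysed by 2–ΔΔCt; fold ≥1.5 taken as increased.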

Mus musculus [8] = experiment: Upregulation of Lpcat3 mRNA expression in tumor of BALB/C nu/nu mouse xenografted with human U-87 MG cells at 25 mg/kg, ip administered every 2 days for 40 days by qPCR analysis; how it was run: as §2
Mus musculus [9] = experiment: Upregulation of Gclc mRNA expression in tumor of BALB/C nu/nu mouse xenografted with human U-87 MG cells at 25 mg/kg, ip administered every 2 days for 40 days by qPCR analysis
How it was run: (§3)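 Female BALB/c nu/nu mice bearing sc U-87 MG or SKOV-3 xenografts were dosed ip at 25 mg/kg (100 μL) every 2 days, or given saline, and tumors were taken at day 40. RNA was extracted from about 20 mg of tissue. qPCR ran 40 cycles (95 °C 15 min; 94 °C 20 s; 60 °C 34 s) on a 69-gene panel. Fold change was by 2^–ΔΔCt, with ≥1.5 counted as increased.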

Mus musculus [10] = experiment: Upregulation of Alfm1 mRNA expression in tumor of BALB/C nu/nu mouse xenografted with human U-87 MG cells at 25 mg/kg, ip administered every 2 days for 40 days by qPCR analysis; how it was run: as §3
Mus musculus [11] = experiment: Upregulation of Acsl4 mRNA expression in tumor of BALB/C nu/nu mouse xenografted with human U-87 MG cells at 25 mg/kg, ip administered every 2 days for 40 days by qPCR analysis; how it was run: as §3
Mus musculus [12] = experiment: Upregulation of Akr1c1 mRNA expression in tumor of BALB/C nu/nu mouse xenografted with human U-87 MG cells at 25 mg/kg, ip administered every 2 days for 40 days by qPCR analysis; how it was run: as §3
Mus musculus [13] = experiment: Upregulation of FTL mRNA expression in tumor of BALB/C nu/nu mouse xenografted with human U-87 MG cells at 25 mg/kg, ip administered every 2 days for 40 days by qPCR analysis; how it was run: as §3
Mus musculus [14] = experiment: Upregulation of Hspb1 mRNA expression in tumor of BALB/C nu/nu mouse xenografted with human SK-OV-3 cells at 25 mg/kg, ip administered every 2 days for 40 days by qPCR analysis; how it was run: as §2
Mus musculus [15] = experiment: Upregulation of FTH1 mRNA expression in tumor of BALB/C nu/nu mouse xenografted with human SK-OV-3 cells at 25 mg/kg, ip administered every 2 days for 40 days by qPCR analysis; how it was run: as §3
Mus musculus [16] = experiment: Upregulation of Chac1 mRNA expression in tumor of BALB/C nu/nu mouse xenografted with human SK-OV-3 cells at 25 mg/kg, ip administered every 2 days for 40 days by qPCR analysis; how it was run: as §3
U-87MG ATCC [17] = experiment: Antitumor activity against human U-87 MG cells xenografted in BALB/C nu/nu mouse assessed as reduction in CD31 expression in tumor at 25 mg/kg, ip administered every 2 days for 40 days by immunofluoresence staining based assay
How it was run: (§4)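 Female BALB/c nu/nu mice, 10 weeks old, 4 per group. Received subcutaneous U-87 MG or SKOV-3 cells (1 × 10^8 cells/mL, harvested in log phase). Dosed ip with 100 μL at 25 mg/kg every 2 days; controls got 100 μL saline on the same schedule. Sacrificed at 40 days; tumors weighed, volume = ab²/2. Tumor sections (6 μm, paraffin) stained by immunofluorescence for Ki67 or CD31 with Alexa Fluor 488 secondary.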

SK-OV-3 [18] = experiment: Antitumor activity against human SK-OV-3 cells xenografted in BALB/C nu/nu mouse assessed as reduction in CD31 expression in tumor at 25 mg/kg, ip administered every 2 days for 40 days by immunofluoresence staining based assay; how it was run: as §4
U-87MG ATCC [19] = experiment: Induction of ferroptosis-mediated antitumor activity against human U-87 MG cells xenografted in BALB/C nu/nu mouse assessed as reduction in GPX4 protein expression in tumor at 25 mg/kg, ip administered every 2 days for 40 days by immunofluoresence staining based assay
How it was run: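 Xenografts of U-87 MG or SKOV-3 (1 × 10^8 cells/mL, sc) in female BALB/c nu/nu mice, 4 per group. Treated ip at 25 mg/kg in 100 μL every 2 days versus saline, tumors collected at day 40. Paraffin sections (6 μm) were blocked at 37 °C for 30 min, then incubated with rabbit anti-GPX4 or anti-FTH1 and then Alexa Fluor 488 anti-rabbit, each for 45 min at 37 °C.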

Measured: Activity

COc1cc(C(=O)c2cn(-c3ncccn3)cc2-c2ccco2)cc(OC)c1OC
active: all assays above
